L major viab = Leishmania major promastigote growth inhibition; Leishmania major promastigotes, resazurin fluorescence viability; inhibition, % at 10 µM; AID 1063; 200,000 tested, 9% active; in the data active = inhibition above about 50%;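 note: promastigotes grown with compound for 44 hours at 28 °C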
bCat nuc transl = alters nuclear translocation of beta-catenin in HeLa cells; AID 1665; immunofluorescence imaging; nuclear translocation activity, % at 5 µM; 190,000 tested, 0.3% active;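 active = nuclear translocation activity above 50% at 5 µM, with a well cell count of 50 or more; inconclusive = wells under 50 cells across six images, flagged as toxic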;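 note: per-cell ratio of nuclear to cytoplasmic median beta-catenin stain intensity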
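System: Human HeLa cells, endogenous beta-catenin | Compound dosing: 5 µM primary, 0.02–20 µM confirmation | Timing: 24 h compound exposure at 37°C, 5% CO2 | Measured by: Fluorescence imaging of beta-catenin antibody stain plus DAPI | Read-out basis: % activation of per-cell nuclear versus cytoplasmic median beta-catenin signal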
Dynein transport = dynein cargo transport inhibition. AID 1381. 220,000 tested, 0.47% active. z-score, hits read low. 3617.4 mouse cells, GR-EGFP nuclear translocation imaging; test concentration mostly 20 µM; stimulated with dexamethasone, 1 µM; stronger effect = lower value;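 active = plate z-score of nuclear minus cytoplasmic receptor signal below a set negative limit, without overly bright fluorescence or cell loss, cut at about -3.5 in these data, passing the limit was not always enough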;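 note: z-score of nuclear minus cytoplasmic ring GR-EGFP intensity difference per well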
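Medium: Induction medium lacking tetracycline, stripped serum | Probe or stimulus: 1.0 µM final dexamethasone stimulus | Schedule: 48 h induction, then 1 h compound, then 30 min agonist, 37 °C | Signal: Automated 10x imaging of fixed Hoechst-stained cells | Evaluation: Per-cell GR-EGFP intensity, nucleus versus surrounding cytoplasmic ring, well-averaged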
HSV augment = HSV replication enhancement | HSV replication augmentation in cells, fold increase | maximum fold increase | 220,000 tested, 0.005% active | AID 1956; in the data active = maximum fold increase above about 1.5; inconclusive = no clear call, values can overlap the other calls; tested in PC3 cells
MT stabilize HCS = microtubule stabilization, imaging screen. AID 2205. % tubulin-high responders, % at 10 µM. 200,000 tested, 0.83% active. HeLa tubulin immunostaining HCS, 24 h; share of cells brighter than vehicle mean+2SD;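 active = plate Z-score above 3 for both tubulin-high and condensed-nucleus cell shares, with cell loss under 80%, at 10 µM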;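 note: anti alpha tubulin signal scored within the nucleus-defined area of each cell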
Numbers stand for hits. Sampled rows, rich in hits. Any-hit rate of the full collection: about 8.9%.

`Cc1ccc(C)c(NNC(N)=S)c1` gave L major viab inactive, bCat nuc transl inactive, Dynein transport inactive, HSV augment inactive and MT stabilize HCS inactive.
`CCOC(=O)c1oc2ccc(S(=O)(=O)n3nc(-c4ccc(OC)cc4)cc3N)cc2c1C` gave L major viab inactive, bCat nuc transl inactive, Dynein transport inactive and MT stabilize HCS 13.
CCc1nnc(NC(=O)C2CC(=O)N(Cc3ccccc3)C2)s1 (stereo not given) was read as L major viab inactive, bCat nuc transl inactive, Dynein transport inactive, HSV augment inactive and MT stabilize HCS inactive.
For COc1ccc2c(c1)C(=O)N(c1ccccc1C)C(=O)C2(C)C the results were L major viab inactive, bCat nuc transl inactive, Dynein transport inactive, HSV augment inactive and MT stabilize HCS 19.
For CN(Cc1nccn1C)C(=O)CC1C(=O)NCCN1Cc1cccc(Oc2ccccc2)c1 (stereo not given) the results were L major viab inactive, bCat nuc transl inactive, Dynein transport inactive, HSV augment inactive and MT stabilize HCS inactive.
Screening O=[N+]([O-])c1cn(Cc2ccc(Cl)cc2)cn1 returned L major viab 63.6, bCat nuc transl inactive, Dynein transport inactive, HSV augment inactive and MT stabilize HCS inactive.
`Cn1c(=O)c2c(nc(SCC(=O)N3CCCCCC3)n2C)n(C)c1=O` gave L major viab inactive, bCat nuc transl inactive, Dynein transport inactive, HSV augment inactive and MT stabilize HCS inactive.
O=C(Nc1ccc(S(=O)(=O)N2CCc3ccccc32)cc1)c1ccc2c(c1)OCO2 was read as L major viab inactive, bCat nuc transl inactive, Dynein transport inactive, HSV augment inactive and MT stabilize HCS inactive.
Screening Cc1nnc(SCc2ccc(CC(=O)O)cc2)o1 returned L major viab inactive, bCat nuc transl inactive, Dynein transport inactive, HSV augment inactive and MT stabilize HCS inactive.
`OCc1ccnc2c(O)cccc12` gave L major viab 100, bCat nuc transl inactive, Dynein transport inactive, HSV augment inactive and MT stabilize HCS inactive.
Screening CCOc1cccc(/C=N/NC(=O)c2cc(-c3cccn3C)n[nH]2)c1O returned L major viab 98.2, bCat nuc transl inactive, Dynein transport inactive, HSV augment inactive and MT stabilize HCS inactive.
For COc1ccc(OC)c2sc(Cl)nc12 the results were L major viab inactive, bCat nuc transl inactive, Dynein transport inactive, HSV augment inactive and MT stabilize HCS inactive.
O=C(c1ccc(-c2cccc(C(F)(F)F)c2)o1)N1CCOCC1 was read as L major viab inactive, bCat nuc transl inactive, Dynein transport inactive, HSV augment inactive and MT stabilize HCS inactive.
For Nc1ccc2c(c1)C(=O)C(=O)c1ccccc1-2 the results were L major viab 100.0, Dynein transport inactive, HSV augment inactive and MT stabilize HCS inactive.
`CCOc1ccc(N(CC(=O)Nc2ccccc2C)S(=O)(=O)c2c(C)noc2C)cc1` gave L major viab inactive, bCat nuc transl 68, Dynein transport inactive, HSV augment inactive and MT stabilize HCS 15.
For Cc1ccc(C)c(N2CCN(c3cnn(-c4nc5ccccc5s4)c(=O)c3Cl)CC2)c1 the results were L major viab inactive, bCat nuc transl inactive, Dynein transport inactive, HSV augment inactive and MT stabilize HCS inactive.
For CCN(CC)C(=O)C1CCCN(Cc2nc(-c3cccs3)no2)C1 (stereo not given) the results were L major viab inactive, bCat nuc transl inactive, Dynein transport inactive, HSV augment inactive and MT stabilize HCS inactive.
CCOC(=O)C1=C(C)NC2=C(C(=O)c3ccccc32)C1c1cccnc1 (stereo not given) was read as L major viab 82, bCat nuc transl inactive, Dynein transport inactive, HSV augment inactive and MT stabilize HCS inactive.
For CCN(CC)c1ccc(/C=C(/C#N)c2nc3ccc(C)cc3[nH]2)c(OC(C)C)c1 the results were L major viab 100, bCat nuc transl inactive, Dynein transport inactive and MT stabilize HCS inactive.
For Cc1cccc(OCC(=O)N2CCC(N3CCOCC3)CC2)c1 the results were L major viab 92, bCat nuc transl inactive, Dynein transport inactive, HSV augment inactive and MT stabilize HCS inactive.
`CC(=O)NCc1ccc(-c2nc3ccccc3s2)cc1` gave L major viab inactive, bCat nuc transl inactive, Dynein transport inactive, HSV augment inactive and MT stabilize HCS inactive.
`COc1ccc(-n2ncc(N(C)n3cccc3)c(Cl)c2=O)cc1` gave L major viab inactive, bCat nuc transl inactive, Dynein transport inactive, HSV augment inactive and MT stabilize HCS inactive.
For Clc1cccc(-c2cc3nc4c(c(N5CCNCC5)n3n2)CCCC4)c1 the results were L major viab 101, bCat nuc transl inactive, Dynein transport inactive, HSV augment inactive and MT stabilize HCS inactive.
For Cn1c(OCc2ccc3c(c2)OCO3)nc2c1c(=O)n(Cc1ccc(Cl)c(Cl)c1)c(=O)n2C the results were L major viab inactive, bCat nuc transl inactive, Dynein transport inactive and MT stabilize HCS inactive.
`Cc1ccccc1C(=O)c1c[nH]c(C(=O)N2CCN(c3ccccc3F)CC2)c1` gave L major viab inactive, bCat nuc transl inactive, Dynein transport inactive, HSV augment inactive and MT stabilize HCS inactive.
For COc1ccc2c(=O)c3c(=O)n(Cc4ccco4)c(-c4ccc(C)cc4)nc3oc2c1 the results were L major viab 59, bCat nuc transl inactive, Dynein transport inactive, HSV augment inactive and MT stabilize HCS inactive.
Screening COc1ccc(-n2cccc2C=O)cc1 returned L major viab inactive, bCat nuc transl inactive, Dynein transport inactive, HSV augment inactive and MT stabilize HCS inactive.
`COC(=O)c1ccc(CSc2nc3c(c(=O)n2-c2ccc(C)cc2)SCC3)o1` gave L major viab 97, bCat nuc transl inactive, Dynein transport inactive, HSV augment inactive and MT stabilize HCS inactive.
For COc1ccc(C2NC(=O)CS2)cc1OC (stereo not given) the results were L major viab inactive, bCat nuc transl inactive, Dynein transport inactive, HSV augment inactive and MT stabilize HCS inactive.
Cc1c(C)n(C)c2ccc(C(=O)NCc3cccs3)cc12 was read as L major viab inactive, bCat nuc transl inactive, Dynein transport inactive, HSV augment inactive and MT stabilize HCS inactive.
For Nc1c(S(=O)(=O)c2cccs2)c2nc3ccccc3nc2n1CCc1ccccc1 the results were L major viab 76, bCat nuc transl inactive, Dynein transport inactive and MT stabilize HCS inactive.
For Cc1ccc(C)c2[nH]c(=O)c(C(c3nnnn3CCc3ccccc3)N3CCOCC3)cc12 (stereo not given) the results were L major viab 100.1, bCat nuc transl inactive, Dynein transport inactive, HSV augment inactive and MT stabilize HCS inactive.
`C[N+](C)(C)CCOc1ccc([N+](=O)[O-])cc1` gave L major viab inactive, bCat nuc transl inactive, Dynein transport inactive, HSV augment inactive and MT stabilize HCS inactive.
`CC(C)(C)c1nnc(N/N=C/c2cc(Br)ccc2O)n(N)c1=O` gave L major viab 98, bCat nuc transl inactive, Dynein transport inactive, HSV augment inactive and MT stabilize HCS inactive.
`CC1C/C(=N\NC(=S)NCc2ccccc2)CC(C)(C)C1` (stereo not given) gave L major viab 99, bCat nuc transl inactive, Dynein transport inactive, HSV augment inactive and MT stabilize HCS inactive.

Screens deposited in PubChem by several laboratories.
